Results of several laboratories.
Compare with care: the assays were run in different laboratories.
Effect on: metabolic stability
Sample: liver microsomes

| Structure (SMILES) | system | setting | microsomal CLint |
| --- | --- | --- | --- |
| COCC(=O)N1CCC[C@H](C(=O)NCc2nc(-c3ccc(C)nc3)cs2)C1 | male Sprague-Dawley rat | 0.5 µM | 6.3 µL/min/mg |
| O=C(Nc1ccc(OC(F)(F)Cl)cc1)c1cnc(N2CC[C@@H](O)C2)c(-c2ccn[nH]2)c1 | rat | 1 µM, pH 7.4 | 12.9 µL/min/mg |
| N#Cc1ccc(C[C@H](Nc2c(Nc3ccc(F)cc3)c(=O)c2=O)C(=O)N2CCc3ccccc32)cc1 | rat | 10 µM, pH 7.4 | 34.6 µL/min/mg |
| COc1ccc(Cn2cc(CO[C@@H]3O[C@H]4[C@H](OC[C@H]4O)[C@H]3O)nn2)cc1 | rat |  | < 14.4 µL/min/mg |
| O=C(NCc1nc(-c2ccccc2)cs1)[C@H]1CCCN(C(=O)COCC(F)F)C1 | male Sprague-Dawley rat | 0.5 µM | 85 µL/min/mg |
| N#Cc1ccc(C[C@H](Nc2nnc(-c3ccc(F)cc3)s2)C(=O)N2CCc3ccccc32)cc1 | rat | 10 µM, pH 7.4 | 35.9 µL/min/mg |
| O=C1c2ccccc2C(=O)N1CCCN1CCN(C(c2ccc(F)cc2)c2ccc(F)cc2)CC1 | rat | 100 ng/mL | 101 µL/min/mg |
| CN1CCC[C@H](OCC(=O)N2CCC[C@H](C(=O)NCc3nc(-c4ccc(C(F)(F)F)cc4)cs3)C2)C1 | male Sprague-Dawley rat | 0.5 µM | 33 µL/min/mg |
| Cc1cccc(-c2nnc(N[C@@H](Cc3ccc(C#N)cc3)C(=O)N3CCc4ccccc43)o2)c1 | rat | 10 µM, pH 7.4 | 38.5 µL/min/mg |
| CONC(=O)c1cccc2c1cc(C)n2-c1nc2c(c(NCc3ccccc3)n1)CCCN2 | rat | 1 µM, pH 7.4 | 413 µL/min/mg |
| Cc1[nH]c(C)c(S(=O)(=O)Nc2ccc(C(F)(F)F)c(Cl)c2)c1C(=O)N(C)C | rat |  | 122 µL/min/mg |
| N#Cc1ccc(C[C@H](Nc2nnc(-c3ccc(Br)cc3)o2)C(=O)N2CCc3ccccc32)cc1 | rat | 10 µM, pH 7.4 | 25.7 µL/min/mg |
| Cc1[nH]c(C)c(S(=O)(=O)Nc2ccc(C(F)(F)F)c(Cl)c2Cl)c1C(=O)N1CCC(F)(F)C1 | rat |  | 21.8 µL/min/mg |
| COCC(=O)N1CCC[C@H](C(=O)NCc2nc(-c3ccc(-c4ccccc4)cc3)cs2)C1 | male Sprague-Dawley rat | 0.5 µM | 194 µL/min/mg |
| CCOc1c([C@H](C)n2nc(C)c3c(N)ncnc32)cc(Cl)c(F)c1[C@@H]1CNC(=O)C1 | rat | 0.5 µM, pH 7.4 | 2.4 µL/min/mg |
| N#Cc1ccc(C[C@H](Nc2c(Nc3ccc(Br)cc3)c(=O)c2=O)C(=O)N2CCc3ccccc32)cc1 | rat | 10 µM, pH 7.4 | 18.1 µL/min/mg |
| COCC(=O)N1CCC[C@H](C(=O)NCc2nc(-c3ccc(OC)cc3)cs2)C1 | male Sprague-Dawley rat | 0.5 µM | 39 µL/min/mg |
